Assay results: ChEMBL document CHEMBL1122773 (1984)
Converted amounts (≈) assume the structure as drawn.

Test system: Staphylococcus aureus
Assay: In vitro antibacterial activity for minimum inhibition concentration (MIC) required to inhibit growth of Staphylococcus aureus
Assay type: functional
Outline: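 Broth microdilution in brain/heart infusion broth, inoculated with a standardized suspension to a final 10^5 viable cells/mL. Incubation 20 h at 37 °C. MIC read as the lowest concentration preventing visible growth.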

Question: For `CCCC[C@H]1CCN[C@@H](C(=O)NC(C(C)Cl)C2OC(SC)C(O)C(O)C2O)C1` (stereo partly drawn), which MIC is on record?
Answer: 31.2 µg/mL (≈ 71.1 µM)

Question: How did the MIC turn out when `CCCCCC[C@H]1CCN[C@@H](C(=O)NC(C(C)Cl)C2OC(SC)C(O)C(O)C2O)C1` (stereo partly drawn) was run?
Answer: 0.5 µg/mL (≈ 1.07 µM)

Question: For `CSC1OC(C(NC(=O)c2ncccc2C)C(C)Cl)C(O)C(O)C1O` (stereo not drawn), which MIC is on record?
Answer: > 100 µg/mL

Question: With `CSC1OC(C(NC(=O)c2cccc(C)n2)C(C)Cl)C(O)C(O)C1O` (stereo not drawn) as the compound, how does the MIC read?
Answer: > 25 µg/mL

Question: With `CSC1OC(C(NC(=O)c2cc(C(C)(C)C)ccn2)C(C)Cl)C(O)C(O)C1O` (stereo not drawn) as the compound, how does the MIC read?
Answer: > 100 µg/mL

Question: How did the MIC turn out when `CCCC[C@@H]1CCN[C@H](C(=O)NC(C(C)Cl)C2OC(SC)C(O)C(O)C2O)C1` (stereo partly drawn) was run?
Answer: 0.06 µg/mL (≈ 0.137 µM)

Question: `CC[C@H]1CCC[C@@H](C(=O)NC(C(C)Cl)C2OC(SC)C(O)C(O)C2O)N1` (stereo partly drawn) was tested. Which MIC did it give?
Answer: > 25 µg/mL

Question: Which MIC does the source give for `CSC1OC(C(NC(=O)[C@@H]2CCC[C@H](C)N2)C(C)Cl)C(O)C(O)C1O` (stereo partly drawn) here?
Answer: > 25 µg/mL

Question: How did the MIC turn out when `CSC1OC(C(NC(=O)[C@H]2CC3CCN2CC3)C(C)Cl)C(O)C(O)C1O` (stereo partly drawn) was run?
Answer: 50 µg/mL (≈ 122 µM)

Question: With `CCCc1ccnc(C(=O)NC(C(C)Cl)C2OC(SC)C(O)C(O)C2O)c1` (stereo not drawn) as the compound, how does the MIC read?
Answer: > 100 µg/mL

Question: `CSC1OC(C(NC(=O)[C@@H]2CCCNC2)C(C)Cl)C(O)C(O)C1O` (stereo partly drawn) was tested. Which MIC did it give?
Answer: > 80 µg/mL

Question: For `CSC1OC(C(NC(=O)c2cccnc2)C(C)Cl)C(O)C(O)C1O` (stereo not drawn), which MIC is on record?
Answer: > 100 µg/mL

Question: How did the MIC turn out when `CSC1OC(C(NC(=O)[C@H]2CCCCN2)C(C)Cl)C(O)C(O)C1O` (stereo partly drawn) was run?
Answer: 25 µg/mL (≈ 65.3 µM)

Question: How did the MIC turn out when `CSC1OC(C(NC(=O)c2ccncc2)C(C)Cl)C(O)C(O)C1O` (stereo not drawn) was run?
Answer: > 1000 µg/mL

Question: For `CS[C@H]1O[C@H](C(NC(=O)C2CCNCC2)C(C)Cl)[C@H](O)[C@H](O)[C@H]1O` (stereo partly drawn), which MIC is on record?
Answer: > 80 µg/mL

Question: With `CC[C@H]1CCN(CCO)[C@@H](C(=O)NC(C(C)Cl)C2OC(SC)C(O)C(O)C2O)C1` (stereo partly drawn) as the compound, how does the MIC read?
Answer: > 160 µg/mL

Question: How did the MIC turn out when `CCCCCC[C@@H]1CCN(C)[C@H](C(=O)NC(C(C)Cl)C2OC(SC)C(O)C(O)C2O)C1` (stereo partly drawn) was run?
Answer: 0.3 µg/mL (≈ 0.624 µM)

Question: How did the MIC turn out when `CSC1OC(C(NC(=O)[C@@H]2C[C@H](C(C)(C)C)CCN2)C(C)Cl)C(O)C(O)C1O` (stereo partly drawn) was run?
Answer: 2 µg/mL (≈ 4.56 µM)

Question: `CC[C@H]1CCN(C)[C@@H](C(=O)NC(C(C)Cl)C2OC(SC)C(O)C(O)C2O)C1` (stereo partly drawn) was tested. Which MIC did it give?
Answer: > 100 µg/mL

Question: Which MIC does the source give for `CC[C@@H]1CCC[C@H](C(=O)NC(C(C)Cl)C2OC(SC)C(O)C(O)C2O)N1` (stereo partly drawn) here?
Answer: > 25 µg/mL

Question: Which MIC does the source give for `CCC[C@H]1CCN[C@@H](C(=O)NC(C(C)Cl)C2OC(SC)C(O)C(O)C2O)C1` (stereo partly drawn) here?
Answer: > 25 µg/mL

Question: With `CCCCCC[C@@H]1CCN[C@H](C(=O)NC(C(C)Cl)C2OC(SC)C(O)C(O)C2O)C1` (stereo partly drawn) as the compound, how does the MIC read?
Answer: 0.03 µg/mL (≈ 0.0642 µM)

Question: Which MIC does the source give for `CCCCCCCC[C@@H]1CCN[C@H](C(=O)NC(C(C)Cl)C2OC(SC)C(O)C(O)C2O)C1` (stereo partly drawn) here?
Answer: 0.3 µg/mL (≈ 0.606 µM)

Question: How did the MIC turn out when `CSC1OC(C(NC(=O)[C@H]2CCCCN2C)C(C)Cl)C(O)C(O)C1O` (stereo partly drawn) was run?
Answer: > 100 µg/mL

Question: With `CCC[C@@H]1CCN[C@H](C(=O)NC(C(C)Cl)C2OC(SC)C(O)C(O)C2O)C1` (stereo partly drawn) as the compound, how does the MIC read?
Answer: 0.5 µg/mL (≈ 1.18 µM)

Question: Which MIC does the source give for `CCCC[C@@H]1CCN(CCO)[C@H](C(=O)NC(C(C)Cl)C2OC(SC)C(O)C(O)C2O)C1` (stereo partly drawn) here?
Answer: 0.16 µg/mL (≈ 0.331 µM)

Question: `CSC1OC(C(NC(=O)[C@H]2CCCCCN2)C(C)Cl)C(O)C(O)C1O` (stereo partly drawn) was tested. Which MIC did it give?
Answer: > 100 µg/mL

Question: For `CC[C@@H]1CC[C@H](C(=O)NC(C(C)Cl)C2OC(SC)C(O)C(O)C2O)NC1` (stereo partly drawn), which MIC is on record?
Answer: 2.5 µg/mL (≈ 6.08 µM)

Question: With `CCc1ccc(C(=O)NC(C(C)Cl)C2OC(SC)C(O)C(O)C2O)nc1` (stereo not drawn) as the compound, how does the MIC read?
Answer: 62.5 µg/mL (≈ 154 µM)

Question: With `CC[C@@H]1CCN(C)[C@H](C(=O)NC(C(C)Cl)C2OC(SC)C(O)C(O)C2O)C1` (stereo partly drawn) as the compound, how does the MIC read?
Answer: 0.2 µg/mL (≈ 0.471 µM)

Question: How did the MIC turn out when `CSC1OC(C(NC(=O)[C@@H]2CCCCCN2)C(C)Cl)C(O)C(O)C1O` (stereo partly drawn) was run?
Answer: 1.56 µg/mL (≈ 3.93 µM)

Question: Which MIC does the source give for `CSC1OC(C(NC(=O)[C@@H]2CCCCN2C)C(C)Cl)C(O)C(O)C1O` (stereo partly drawn) here?
Answer: 3.9 µg/mL (≈ 9.83 µM)

Question: With `CSC1OC(C(NC(=O)[C@@H]2NCCC[C@@H]2C)C(C)Cl)C(O)C(O)C1O` (stereo partly drawn) as the compound, how does the MIC read?
Answer: 25 µg/mL (≈ 63 µM)

Question: How did the MIC turn out when `CSC1OC(C(NC(=O)[C@H]2CCC[C@@H](C)N2)C(C)Cl)C(O)C(O)C1O` (stereo partly drawn) was run?
Answer: > 25 µg/mL

Question: With `CSC1OC(C(NC(=O)c2ccccn2)C(C)Cl)C(O)C(O)C1O` (stereo not drawn) as the compound, how does the MIC read?
Answer: 62.5 µg/mL (≈ 166 µM)

Question: `CCc1cccc(C(=O)NC(C(C)Cl)C2OC(SC)C(O)C(O)C2O)n1` (stereo not drawn) was tested. Which MIC did it give?
Answer: > 25 µg/mL

Question: `CSC1OC(C(NC(=O)[C@@H]2CC3CCN2CC3)C(C)Cl)C(O)C(O)C1O` (stereo partly drawn) was tested. Which MIC did it give?
Answer: > 100 µg/mL

Question: For `CC[C@H]1CC[C@@H](C(=O)NC(C(C)Cl)C2OC(SC)C(O)C(O)C2O)NC1` (stereo partly drawn), which MIC is on record?
Answer: 2 µg/mL (≈ 4.87 µM)

Question: Which MIC does the source give for `CSC1OC(C(NC(=O)[C@H]2CCCNC2)C(C)Cl)C(O)C(O)C1O` (stereo partly drawn) here?
Answer: > 80 µg/mL

Question: Which MIC does the source give for `CSC1OC(C(NC(=O)[C@@H]2CCN2)C(C)Cl)C(O)C(O)C1O` (stereo partly drawn) here?
Answer: 25 µg/mL (≈ 70.5 µM)

Question: With `CC[C@@H]1CCN(CCO)[C@H](C(=O)NC(C(C)Cl)C2OC(SC)C(O)C(O)C2O)C1` (stereo partly drawn) as the compound, how does the MIC read?
Answer: 2.5 µg/mL (≈ 5.49 µM)

Question: How did the MIC turn out when `CSC1OC(C(NC(=O)[C@@H]2CCCCN2)C(C)Cl)C(O)C(O)C1O` (stereo partly drawn) was run?
Answer: 3.9 µg/mL (≈ 10.2 µM)

Question: Which MIC does the source give for `CSC1OC(C(NC(=O)[C@H]2C[C@@H](C(C)(C)C)CCN2)C(C)Cl)C(O)C(O)C1O` (stereo partly drawn) here?
Answer: > 25 µg/mL

Question: How did the MIC turn out when `CSC1OC(C(NC(=O)[C@H]2NCCCC2C)C(C)Cl)C(O)C(O)C1O` (stereo partly drawn) was run?
Answer: 12.5 µg/mL (≈ 31.5 µM)

Question: `CCCCCCCCc1ccnc(C(=O)NC(C(C)Cl)C2OC(SC)C(O)C(O)C2O)c1` (stereo not drawn) was tested. Which MIC did it give?
Answer: > 10 µg/mL

Question: For `CC[C@H]1CCN[C@@H](C(=O)N[C@@H]([C@H]2O[C@H](SC)[C@H](O)[C@@H](O)[C@H]2O)[C@H](C)Cl)C1`, which MIC is on record?
Answer: 250 µg/mL (≈ 608 µM)

Question: Which MIC does the source give for `CCc1ccnc(C(=O)NC(C(C)Cl)C2OC(SC)C(O)C(O)C2O)c1` (stereo not drawn) here?
Answer: 1000 µg/mL (≈ 2470 µM)

Question: Which MIC does the source give for `CCCCCCc1ccnc(C(=O)NC(C(C)Cl)C2OC(SC)C(O)C(O)C2O)c1` (stereo not drawn) here?
Answer: 50 µg/mL (≈ 108 µM)
